In ChEMBL document CHEMBL1153263, “3-Acrylamide-4-aryloxyindoles: synthesis, biological evaluation and metabolic stability of potent and selective EP3 receptor antagonists” (Bioorg Med Chem Lett, 2009):

How the values were obtained:
[1] = biological target: T1, Prostaglandin E2 receptor EP3 subtype (Homo sapiens, UniProt P43115); assay: Displacement of [3H]PGE2 from human EP3 receptor at 20 uM in presence of normal buffer
T1 sequence (P43115 whole entry): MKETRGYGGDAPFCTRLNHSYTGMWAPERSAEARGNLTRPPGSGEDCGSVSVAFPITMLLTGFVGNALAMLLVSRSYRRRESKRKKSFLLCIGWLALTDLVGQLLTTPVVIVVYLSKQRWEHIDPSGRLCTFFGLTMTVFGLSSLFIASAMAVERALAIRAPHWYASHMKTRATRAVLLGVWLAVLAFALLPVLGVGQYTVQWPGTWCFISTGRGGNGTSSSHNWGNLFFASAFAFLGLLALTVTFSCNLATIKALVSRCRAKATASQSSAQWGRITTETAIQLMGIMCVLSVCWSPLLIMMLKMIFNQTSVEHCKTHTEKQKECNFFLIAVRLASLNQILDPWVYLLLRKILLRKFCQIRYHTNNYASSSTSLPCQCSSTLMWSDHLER

[2] = biological target: T1, Prostaglandin E2 receptor EP3 subtype; assay: Displacement of [3H]PGE2 from human EP3 receptor at 20 uM in presence of 10% human serum
[3] = biological target: T2, Prostaglandin E2 receptor EP3 subtype (Homo sapiens) (UniProt P43115); assay: Ratio IC50 for human EP3 receptor in presence of human serum to IC50 for human EP3 in absence of human serum
T2 sequence (whole entry): T1 sequence (P43115 whole entry)

[4] = biological target: Prostaglandin E2 receptor EP2 subtype (Homo sapiens, UniProt P43116); assay: Displacement of radioligand from EP2 receptor
[5] = biological target: Prostaglandin E2 receptor EP4 subtype (Homo sapiens, UniProt P35408); assay: Displacement of radioligand from EP4 receptor
[6] = biological target: Prostaglandin F2-alpha receptor (Homo sapiens, UniProt P43088); assay: Displacement of radioligand from FP receptor
[7] = biological target: T3, Prostaglandin E2 receptor EP1 subtype (Homo sapiens, UniProt P34995); assay: Displacement of radioligand from EP1 receptor
T3 sequence (P34995 whole entry): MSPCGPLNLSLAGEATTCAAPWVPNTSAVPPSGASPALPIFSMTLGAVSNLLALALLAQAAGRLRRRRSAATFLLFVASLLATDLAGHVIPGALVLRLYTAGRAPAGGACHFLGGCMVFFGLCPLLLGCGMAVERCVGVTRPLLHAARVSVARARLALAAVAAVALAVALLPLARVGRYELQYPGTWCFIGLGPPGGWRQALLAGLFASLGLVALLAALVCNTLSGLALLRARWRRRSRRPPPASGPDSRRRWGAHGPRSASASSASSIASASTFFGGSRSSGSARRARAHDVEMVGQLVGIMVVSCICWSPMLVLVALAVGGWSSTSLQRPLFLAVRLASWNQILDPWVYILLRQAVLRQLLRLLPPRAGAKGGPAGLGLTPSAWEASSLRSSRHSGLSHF

[8] = Metabolic stability in human liver microsome assessed as compound remaining at 5 uM after 30 mins; format: ADME; conditions: liver microsomes, read-out: Stability
In short: (§1)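 Liver microsomes at 0.8 mg/mL protein incubated with compound at 5 µM. Percent parent remaining after 30 min measured by LC–MS/MS.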

[9] = Metabolic stability in rat liver microsome assessed as compound remaining at 5 uM after 30 mins; format: ADME; conditions: liver microsomes, read-out: Stability; in short: as §1
[10] = Metabolic stability in dog liver microsome assessed as compound remaining at 5 uM after 30 mins; format: ADME, Canis lupus familiaris; conditions: liver microsomes, read-out: Stability; in short: as §1
Prostacyclin receptor = Prostacyclin receptor (Homo sapiens, UniProt P43119); assay: Displacement of radioligand from IP receptor
Prostacyclin receptor, sequence (P43119 whole entry): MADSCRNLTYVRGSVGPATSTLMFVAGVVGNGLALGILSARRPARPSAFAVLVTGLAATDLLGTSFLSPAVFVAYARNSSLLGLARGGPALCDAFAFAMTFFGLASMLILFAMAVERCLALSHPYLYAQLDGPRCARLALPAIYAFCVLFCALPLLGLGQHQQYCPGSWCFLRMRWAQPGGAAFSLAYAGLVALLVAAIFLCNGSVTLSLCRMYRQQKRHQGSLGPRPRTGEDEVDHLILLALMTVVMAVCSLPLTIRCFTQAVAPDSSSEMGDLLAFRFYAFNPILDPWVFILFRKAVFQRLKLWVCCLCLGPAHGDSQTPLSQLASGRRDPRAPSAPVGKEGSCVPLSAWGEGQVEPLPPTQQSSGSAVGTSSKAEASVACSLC

Prostaglandin E2 receptor EP4 subtype, sequence (P35408 whole entry): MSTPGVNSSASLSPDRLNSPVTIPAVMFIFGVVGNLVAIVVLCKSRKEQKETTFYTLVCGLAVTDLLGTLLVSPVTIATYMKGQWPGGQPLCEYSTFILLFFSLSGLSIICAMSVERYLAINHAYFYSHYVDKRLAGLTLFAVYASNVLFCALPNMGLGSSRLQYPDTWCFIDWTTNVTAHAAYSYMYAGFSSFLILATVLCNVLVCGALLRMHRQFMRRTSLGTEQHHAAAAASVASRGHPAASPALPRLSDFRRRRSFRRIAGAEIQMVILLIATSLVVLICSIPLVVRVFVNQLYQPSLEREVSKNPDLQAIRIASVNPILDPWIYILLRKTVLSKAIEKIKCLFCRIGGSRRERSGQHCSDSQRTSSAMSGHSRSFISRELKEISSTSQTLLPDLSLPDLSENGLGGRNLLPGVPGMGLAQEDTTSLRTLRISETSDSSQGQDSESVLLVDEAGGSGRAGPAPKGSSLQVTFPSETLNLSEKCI
Prostaglandin E2 receptor EP2 subtype, sequence (P43116 whole entry): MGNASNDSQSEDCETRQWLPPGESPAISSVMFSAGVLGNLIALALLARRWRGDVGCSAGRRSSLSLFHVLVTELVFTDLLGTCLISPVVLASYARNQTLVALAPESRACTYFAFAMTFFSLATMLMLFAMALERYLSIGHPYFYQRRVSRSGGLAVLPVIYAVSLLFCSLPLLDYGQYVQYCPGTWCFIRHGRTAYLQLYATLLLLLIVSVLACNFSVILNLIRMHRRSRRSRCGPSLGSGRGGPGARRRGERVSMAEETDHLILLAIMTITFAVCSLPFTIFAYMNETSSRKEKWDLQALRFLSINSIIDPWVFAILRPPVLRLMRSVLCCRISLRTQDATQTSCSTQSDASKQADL
Prostaglandin F2-alpha receptor, sequence (P43088 whole entry): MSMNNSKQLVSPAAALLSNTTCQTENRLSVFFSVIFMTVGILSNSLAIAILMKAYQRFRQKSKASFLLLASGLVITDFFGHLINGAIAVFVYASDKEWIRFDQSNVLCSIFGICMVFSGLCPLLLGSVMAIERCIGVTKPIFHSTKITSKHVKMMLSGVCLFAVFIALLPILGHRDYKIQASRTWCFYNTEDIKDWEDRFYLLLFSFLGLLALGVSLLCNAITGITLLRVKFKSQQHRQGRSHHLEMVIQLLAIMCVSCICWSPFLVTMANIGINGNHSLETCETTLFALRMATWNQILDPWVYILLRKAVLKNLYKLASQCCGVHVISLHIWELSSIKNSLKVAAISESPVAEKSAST

| IC50 [1] [nM] | IC50 [2] [nM] | Ratio IC50 [3] | Compound | other results |
| --- | --- | --- | --- | --- |
| 3.5 | 115 | 32.7 | Cn1cc(/C=C/C(=O)NS(=O)(=O)c2ccc(F)cc2F)c2c(Oc3ccc4ccccc4c3)cccc21 | – |
| 101 | – | – | COc1ccc(S(=O)(=O)NC(=O)/C=C/c2cn(C)c3cccc(Oc4ccc5ccccc5c4)c23)cc1 | – |
| 9.7 | 61.1 | 6.3 | Cn1cc(/C=C/C(=O)NS(=O)(=O)c2cc(F)c(F)cc2F)c2c(Oc3ccc(F)c(Cl)c3)cccc21 | IC50 [4]: > 10 µM; IC50 [5]: > 10 µM; IC50 [6]: 3.16 µM; IC50 [7]: > 10 µM |
| 4.4 | 156 | 35.6 | Cn1cc(/C=C/C(=O)NS(=O)(=O)c2cc(F)c(F)cc2F)c2c(Oc3ccc(Cl)cc3F)cccc21 | – |
| 44.9 | 157 | 3.5 | Cn1cc(/C=C/C(=O)NS(=O)(=O)c2cc(F)cc(F)c2)c2c(Oc3ccc4ccccc4c3)cccc21 | – |
| 9.4 | 182 | 19.4 | Cn1cc(/C=C/C(=O)NS(=O)(=O)c2ccc(F)cc2)c2c(Oc3ccc4ccccc4c3)cccc21 | – |
| 18.5 | – | – | Cn1cc(/C=C/C(=O)NS(=O)(=O)c2ccc(F)c(F)c2)c2c(Oc3ccc(F)cc3F)cccc21 | – |
| 18.4 | 1680 | 91.3 | Cn1cc(/C=C/C(=O)NS(=O)(=O)c2ccccc2Cl)c2c(Oc3ccc4ccccc4c3)cccc21 | – |
| 15.7 | 35 | 2.2 | Cn1cc(/C=C/C(=O)NS(=O)(=O)c2cccc(Cl)c2)c2c(Oc3ccc4ccccc4c3)cccc21 | remaining at 0.5 h, 5 µM [8]: 79%; remaining at 0.5 h, 5 µM [9]: 33.3%; remaining at 0.5 h, 5 µM [10]: 80.6% |
| 12.4 | 50.8 | 4.1 | Cn1cc(/C=C/C(=O)NS(=O)(=O)c2ccc(F)c(F)c2)c2c(Oc3ccc(Cl)c(Cl)c3)cccc21 | IC50 [4]: 4.2 µM; IC50 [5]: 20.4 µM; IC50 [6]: 2.4 µM; remaining at 0.5 h, 5 µM [8]: 58.8%; remaining at 0.5 h, 5 µM [9]: 14.9%; IC50 [7]: > 10 µM |
| 6.5 | 157 | 24.3 | Cn1cc(/C=C/C(=O)NS(=O)(=O)c2cc(F)ccc2F)c2c(Oc3ccc4ccccc4c3)cccc21 | – |
| 5.1 | – | – | Cn1cc(/C=C/C(=O)NS(=O)(=O)c2c(F)c(F)c(F)c(F)c2F)c2c(Oc3ccc4ccccc4c3)cccc21 | – |
| 6.1 | 217 | 35.3 | Cn1cc(/C=C/C(=O)NS(=O)(=O)c2ccc(F)c(F)c2)c2c(Oc3cnc4ccccc4n3)cccc21 | – |
| 3.2 | 16.7 | 5.2 | Cn1cc(/C=C/C(=O)NS(=O)(=O)c2cc(F)c(F)cc2F)c2c(Oc3ccc(Cl)cc3Cl)cccc21 | IC50 [4]: 9.3 µM; IC50 [5]: > 10 µM; IC50 [6]: 3.57 µM; remaining at 0.5 h, 5 µM [8]: 74.7%; remaining at 0.5 h, 5 µM [9]: 39.1% |
| 7.2 | 124 | 17.2 | Cn1cc(/C=C/C(=O)NS(=O)(=O)c2ccc(F)c(F)c2)c2c(Oc3ccc(Cl)cc3F)cccc21 | IC50 [4]: > 10 µM; IC50 [5]: > 10 µM; IC50 (Prostacyclin receptor): > 10 µM; IC50 [6]: 3.19 µM; remaining at 0.5 h, 5 µM [8]: 113%; remaining at 0.5 h, 5 µM [9]: 40%; IC50 [7]: > 10 µM |
| 3.8 | 209 | 55 | Cn1cc(/C=C/C(=O)NS(=O)(=O)c2cc(F)c(F)cc2F)c2c(Oc3ccc(F)c(F)c3)cccc21 | – |
| 13.8 | 146 | 10.5 | Cn1cc(/C=C/C(=O)NS(=O)(=O)c2ccc(F)c(F)c2)c2c(Oc3ccc(F)cc3Cl)cccc21 | – |
| 17.5 | 116 | 6.6 | Cn1cc(/C=C/C(=O)NS(=O)(=O)c2cccc(F)c2)c2c(Oc3ccc4ccccc4c3)cccc21 | – |
| 23.4 | 612 | 26.3 | Cn1cc(/C=C/C(=O)NS(=O)(=O)c2ccc(F)c(F)c2)c2c(Oc3ccc(Cl)c(F)c3)cccc21 | – |
| 11.9 | 646 | 54.3 | Cn1cc(/C=C/C(=O)NS(=O)(=O)c2ccccc2F)c2c(Oc3ccc4ccccc4c3)cccc21 | – |

| IC50 [1] [nM] | IC50 [2] [nM] | Ratio IC50 [3] | Compound | other results |
| --- | --- | --- | --- | --- |
| 8.7 | 321 | 37 | Cn1cc(/C=C/C(=O)NS(=O)(=O)c2cc(Cl)cc(Cl)c2)c2c(Oc3ccc4ccccc4c3)cccc21 | – |
| 1.9 | 130 | 68.7 | Cn1cc(/C=C/C(=O)NS(=O)(=O)c2ccc(F)c(F)c2)c2c(Oc3ccc4ncccc4c3)cccc21 | – |
| 18.1 | 316 | 17.5 | Cn1cc(/C=C/C(=O)NS(=O)(=O)c2cc(F)c(F)cc2F)c2c(Oc3ccc(F)cc3Cl)cccc21 | – |
| 3 | 393 | 132 | Cn1cc(/C=C/C(=O)NS(=O)(=O)c2cc(F)c(F)cc2F)c2c(Oc3ccc(Cl)cc3)cccc21 | – |
| 84.8 | – | – | Cn1cc(/C=C/C(=O)NS(=O)(=O)c2cc(F)c(F)cc2F)c2c(Oc3ccc(F)cc3F)cccc21 | – |
| 4.7 | 196 | 41.9 | Cn1cc(/C=C/C(=O)NS(=O)(=O)c2ccc(F)c(F)c2)c2c(Oc3ccc(F)c(F)c3)cccc21 | – |
| 11.8 | 92.9 | 7.8 | Cn1cc(/C=C/C(=O)NS(=O)(=O)c2ccc(Cl)c(Cl)c2)c2c(Oc3ccc4ccccc4c3)cccc21 | – |
| 7.2 | 128 | 17.7 | Cn1cc(/C=C/C(=O)NS(=O)(=O)c2cc(F)c(F)cc2F)c2c(Oc3cnc4ccccc4n3)cccc21 | – |
| 26.9 | 81.5 | 3 | Cn1cc(/C=C/C(=O)NS(=O)(=O)c2ccc(F)c(F)c2)c2c(Oc3ccc(F)c(Cl)c3)cccc21 | IC50 [4]: > 10 µM; IC50 [5]: > 10 µM; IC50 (Prostacyclin receptor): 4.1 µM; IC50 [6]: 1.82 µM; remaining at 0.5 h, 5 µM [8]: 91.5%; remaining at 0.5 h, 5 µM [9]: 32% |
| 5.1 | – | – | COc1cccc(Oc2cccc3c2c(/C=C/C(=O)NS(=O)(=O)c2cc(F)c(F)cc2F)cn3C)c1 | – |
| 5.9 | 710 | 121 | Cn1cc(/C=C/C(=O)NS(=O)(=O)c2c(F)cccc2F)c2c(Oc3ccc4ccccc4c3)cccc21 | – |
| 4.4 | – | – | COc1cccc(Oc2cccc3c2c(/C=C/C(=O)NS(=O)(=O)c2ccc(F)c(F)c2)cn3C)c1 | – |
| 54.1 | 1540 | 28.5 | Cn1cc(/C=C/C(=O)NS(=O)(=O)c2ccc(Cl)cc2Cl)c2c(Oc3ccc4ccccc4c3)cccc21 | – |
| 21.9 | 1100 | 50.2 | Cn1cc(/C=C/C(=O)NS(=O)(=O)c2ccc(Cl)cc2)c2c(Oc3ccc4ccccc4c3)cccc21 | – |
| 6.7 | 53.9 | 8 | Cn1cc(/C=C/C(=O)NS(=O)(=O)c2cc(F)c(F)cc2F)c2c(Oc3ccc(Cl)c(F)c3)cccc21 | IC50 [4]: 10 µM; IC50 [5]: 10 µM; IC50 [6]: 2.23 µM; IC50 [7]: 1.37 µM |
| 2.6 | 45.2 | 17.1 | Cn1cc(/C=C/C(=O)NS(=O)(=O)c2cc(F)c(F)cc2F)c2c(Oc3ccc(Cl)c(Cl)c3)cccc21 | IC50 [4]: 7.68 µM; IC50 [5]: 13 µM; IC50 [6]: 4.64 µM; IC50 [7]: 5.32 µM |
| 27.3 | 776 | 28.4 | Cn1cc(/C=C/C(=O)NS(=O)(=O)c2ccc(F)c(F)c2)c2c(Oc3ccc(Cl)cc3)cccc21 | – |
| 8.5 | 168 | 19.8 | Cn1cc(/C=C/C(=O)NS(=O)(=O)c2cc(F)c(F)cc2F)c2c(Oc3ccc4ncccc4c3)cccc21 | – |
| 4.6 | 89.6 | 19.4 | Cn1cc(/C=C/C(=O)NS(=O)(=O)c2cc(Cl)c(Cl)s2)c2c(Oc3ccc4ccccc4c3)cccc21 | – |
